Screening results deposited in PubChem by several laboratories.
IMP-1 inh: IMP-1 metallo-beta-lactamase inhibitors, primary screen, biochemical, epi-absorbance readout, Pseudomonas aeruginosa enzyme | metallo-beta-lactamase IMP-1 (Pseudomonas aeruginosa) | purified IMP-1, nitrocefin hydrolysis, epi-absorbance fluorescence | inhibition, % at 5.6 µM | hit rate 0.45% among 290,000 | AID 1556, 2009;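 active = inhibition above the mean plus 3 SD of all compounds in the same screening run, cut at about 4.5% in these data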;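 note: 0% = IMP-1 with DMSO and 100% = DMSO wells lacking enzyme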
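System: purified recombinant IMP-1 beta-lactamase. Medium: Zinc- and detergent-supplemented HEPES buffer, pH 7.1. Compound: one 5.6 µM dose […]. Schedule: 15 min preincubation plus 25 min reaction at 25 °C. Technique: Epi-absorbance fluorescence, 480 nm excitation, 530 nm emission.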
VIM-2 inh: VIM-2 metallo-beta-lactamase inhibitors, primary screen, biochemical, epi-absorbance readout, Pseudomonas aeruginosa enzyme; inhibition, % at 5.6 µM; hit rate 0.89% among 290,000; AID 1527, 2009; purified VIM-2, nitrocefin hydrolysis, epi-absorbance fluorescence;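 active = inhibition above the mean of all tested compounds plus 3 SD, cutoff set per screening run, cut at about 7.5% in these data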;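 note: red hydrolysis product quenches plate fluorescence so inhibitors raise well fluorescence; 0% = enzyme with DMSO and 100% = DMSO without enzyme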
NadD inh: inhibitors of S. aureus NadD, primary screen, biochemical, colorimetric, uHTS | purified NadD enzyme, colorimetric absorbance read-out | inhibition, % at 20 µM | hit rate 0.78% among 360,000 | AID 602399, 2012; in the data active = inhibition above about 26%
HCV core dimer: inhibitors of HCV core protein dimerization, primary screen, biochemical, TR-FRET, high-throughput; hit rate 0.33% among 300,000; inhibition, % at 5 µM; TR-FRET GST/Flag-core106 dimerization, 1536-well;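 active = inhibition above the mean of all tested compounds plus 3 SD, set per screening campaign, cut at about 45% in these data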
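Material: GST/Flag-tagged HCV core106 proteins. Incubation: 4 h, 22.5 °C incubation. Read-out basis: inhibition (%) from 671 over 617 nm ratio. Measured by: TR-FRET, excitation 340 nm, emission 617 and 671 nm.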
NadD inh conf: inhibitors of S. aureus NadD, confirmation, biochemical, colorimetric, single concentration. shares compounds with NadD inh. purified S. aureus NadD, colorimetric enzyme assay. hit rate 13% among 2,000. inhibition, % at 20 µM. AID 624309, 2012; in the data active = inhibition mostly above about 42%, no sharp cut-off; inactive = mostly below about 42%
* = called active by the depositor; nt = no result shown. In the library only some 1.9% were active in any assay of this set; here they are far more common.

SMILES	IMP-1 inh	VIM-2 inh	NadD inh	HCV core dimer	NadD inh conf
Cc1ccc(-c2cc(-c3ccc(Cl)cc3)c(C#N)c(N)n2)o1	-2.3	-0.4	58.6*	27.3	70.8*
Oc1ccc(C[C@H]2CN([C@@H](Cc3ccc(O)cc3)CN3CCC[C@@H]3CN3C(=S)NC[C@@H]3Cc3ccccc3)C(=S)N2CC2CCCCCC2)cc1	nt	nt	47.0*	nt	27.4
COc1ccc(-c2nc(=S)c3c([nH]2)Oc2ccc(C)cc2C3)cc1O	-2.6	-1.7	30.2*	-4.5	11.2
C=CCc1c(C)[nH]c(=S)c(C#N)c1C	9.3*	0.6	33.5*	20.5	24.3
Cc1ccc(S(=O)(=O)c2cc3c(=O)n4cccc(C)c4nc3n(C3CCCCC3)c2=N)cc1	-2.1	-0.9	12.5	-3.6	nt
CCOC(=O)c1cc(-c2ccc(N3C(c4ccsc4)=Cc4ccccc4C3CC(C)=O)cc2)cc([N+](=O)[O-])c1 (stereo not drawn)	nt	nt	31.6*	nt	-0.1
O=c1[nH]cnc2onc(-c3ccc(F)cc3)c12	-1.6	0.6	-2.7	2.7	nt
Cc1sc2ncnc(N3CCCCC3)c2c1C	-4.0	0.2	-1.7	0.2	nt
CC(C)C[C@H]1CN([C@@H](Cc2ccc(O)cc2)CN2CCC[C@@H]2CN2C(=S)NC[C@@H]2Cc2ccccc2)C(=S)N1CC1CCCCC1	nt	nt	21.7	nt	nt
CCn1c2ccccc2c2c3ncc4cccn4c3ccc21	2.4	0.8	39.4*	-10.5	4.8
O=C(Nc1cc(Br)ccc1O)c1cc(-c2ccco2)on1	-2.2	-1.9	28.9*	-1.1	11.1
Cc1ccc(NC(=O)c2ccc(N/N=C/c3cccc(O)c3)c([N+](=O)[O-])c2)cc1	0.2	0.2	36.2*	35.5	6.2
CCOc1ccc2nc(N3C(=O)/C(=C/c4ccccc4)NC3=S)sc2c1	-2.7	-1.8	32.9*	22.8	7.8
N#Cc1c(NC(=O)CSc2ncnc3sccc23)oc(-c2ccco2)c1-c1ccco1	7.0*	1.6	58.5*	49.5*	58.2*
CCC(Oc1ccccc1)C(=O)N1CCN(S(=O)(=O)c2ccccc2)CC1 (stereo not drawn)	nt	nt	2.0	nt	nt
O=c1/c(=C\c2cccc(O)c2)sc2nc(-c3ccccc3)c(-c3ccccc3)n12	-1.7	-0.7	34.7*	7.7	-0.7
O=C(COC(=O)/C=C/c1ccc(F)cc1)NC1CCS(=O)(=O)C1 (stereo not drawn)	nt	nt	1.7	nt	nt
COc1ccc(-c2[nH]ncc2CN2CCC(OCc3cccnc3)CC2)c(F)c1	-0.5	-2.0	-5.1	4.5	nt
CC(C)C[C@@H](CN1CCC[C@@H]1CN1C(=S)NC[C@@H]1Cc1ccccc1)N1C[C@H](Cc2ccc(O)cc2)N(CC2CCCCC2)C1=S	nt	nt	-2.3	nt	nt
COc1cc(-c2nn3c(-c4ccccn4)nnc3s2)cc(OC)c1OC	-2.5	3.0	nt	nt	nt
Cc1cc(-c2csc(N)n2)c(C)n1CCc1ccccc1	-3.0	-2.7	29.6	33.0	nt
Cc1ccc([N+](=O)[O-])cc1-c1ccc(/C=N/NC(=O)c2cc3c(ccc4ccccc43)o2)o1	-2.6	-3.6	32.7*	24.8	-4.9
O=C(O)c1cccc(Nc2cc(Cl)c3nonc3c2[N+](=O)[O-])c1	-5.3	1.1	-1.6	-4.1	nt
C=CCNC(=S)NNC(=O)c1ccncc1	-3.0	-5.2	-2.4	-3.8	nt
CC1(C(=O)NS(=O)(=O)c2ccc(Cl)s2)CCN1C(=O)Cc1ccc(Cl)cc1Cl (stereo not drawn)	nt	nt	-5.5	nt	nt
Oc1ccc(C[C@H]2CN([C@@H](Cc3ccccc3)CN3CCCC3CN3C(=S)NC[C@@H]3Cc3ccccc3)C(=S)N2CC2CCCCC2)cc1 (stereo partly drawn)	nt	nt	42.6*	nt	4.2
Nc1ccccc1C(=O)NNC(=O)C(=O)/C=C(\O)c1ccccc1	-1.6	-3.0	71.5*	10.9	73.5*
Cn1c2ccccc2c(=O)c2cc(C#CC3=CCCCC3)ccc21	nt	nt	32.1*	nt	9.1
Cc1cc2[nH]c(=O)c(=O)[nH]c2cc1S(=O)(=O)N1CCN(c2cccc(C(F)(F)F)c2)CC1	-1.8	-1.9	30.9*	19.4	49.8*
COc1ccc2c(c1)Cc1sc(NC(=O)c3ccco3)nc1-2	-1.8	-2.0	-2.5	-9.2	nt
